Assay outcomes as filed in PubChem.
NPY-Y1 PAM-ag – NPY-Y1 receptor potentiators or agonists, primary screen, cell-based. Neuropeptide Y receptor type 1 (Homo sapiens), P25929. NPY-Y1 expressing cells, potentiator/agonist activation. activation, % at 3.6 µM. 220,000 tested, 0.37% active. AID 1304, 2008; in the data active means activation above about 33%, passing the limit was not always enough;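 further: cells stimulated with NPY at EC10 then isoproterenol at EC100; 0% = low agonist plus stimulus and 100% = saturating agonist plus stimulus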
Target sequence (P25929 whole entry, looked up): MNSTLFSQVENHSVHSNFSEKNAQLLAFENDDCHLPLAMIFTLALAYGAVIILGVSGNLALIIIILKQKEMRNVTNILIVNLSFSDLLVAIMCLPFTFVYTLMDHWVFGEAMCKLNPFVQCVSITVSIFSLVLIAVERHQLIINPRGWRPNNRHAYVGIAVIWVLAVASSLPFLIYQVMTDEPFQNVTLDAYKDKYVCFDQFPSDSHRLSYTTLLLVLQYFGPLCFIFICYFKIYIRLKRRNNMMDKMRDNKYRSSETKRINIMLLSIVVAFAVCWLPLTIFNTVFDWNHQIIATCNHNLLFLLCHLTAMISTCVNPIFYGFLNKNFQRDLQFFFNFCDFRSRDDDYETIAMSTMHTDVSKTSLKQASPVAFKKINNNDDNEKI
NPY Y2 blocker – NPY-Y2 receptor antagonists, primary screen, cell-based; AID 793, 2007; 140,000 tested, 0.99% active; NPY-Y2 expressing cells, antagonist mode; Neuropeptide Y receptor type 2 (Homo sapiens), P49146; inhibition, % at 2.7 µM; in the data active means inhibition above about 17%;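 further: 0% = vehicle with agonist challenge and 100% = reference antagonist with challenge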
NPY-Y1 antag – NPY-Y1 receptor antagonists, primary screen, cell-based. Neuropeptide Y receptor type 1 (Homo sapiens), P25929. HEK293-CNG Y1 cells, membrane potential fluorescence; NPY at EC95, then isoproterenol. 200,000 tested, 1% active. inhibition, % at 3.6 µM;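 active means inhibition above the campaign mean inhibition of all tested compounds plus 3 SD, cut at about 20% in these data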;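 further: 0% = DMSO wells given NPY plus isoproterenol and 100% = isoproterenol alone without NPY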
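Test system: HEK293 cells co-expressing NPY Y1 receptor and cyclic-nucleotide gated channel; Also added: NPY (25 nM), isoproterenol (1 µM), Ro 20-1724 (25 µM); Compound dosing: one concentration, 3.6 µM, in 0.4% DMSO; Timing: dye 3 h, compound 60 min room temperature, stimulation 45 min; Technique: Membrane-potential fluorescent dye readout.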
NPY2 pot ag – NPY-Y2 potentiators or agonists, primary screen, cell-based | Neuropeptide Y receptor type 2 (Homo sapiens), P49146 | cells expressing NPY-Y2, potentiator/agonist read-out | 220,000 tested, 0.45% active | activation, % at 3.6 µM; in the data active means activation above about 27%;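 further: cells stimulated with NPY near EC25 plus isoproterenol at EC100; 0% = vehicle plus submaximal agonist and 100% = vehicle plus saturating agonist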
Active calls of the source: *; nt = not tested or not shown. The list is not random: actives were taken first. Their share in the collection is about 1.8%.

SMILES | NPY-Y1 PAM-ag | NPY Y2 blocker | NPY-Y1 antag | NPY2 pot ag
COCCNC(=O)CCCn1c(=O)c2cc(OC)c(OC)cc2n(CC(=O)Nc2ccccc2OC)c1=O | -5.0 | nt | 21.3* | -5.7
Cc1ccc(Nc2c(-c3ccc(N4CCOCC4)cc3)nc3ncccn23)cc1C | -34.9 | -2.0 | -0.5 | 9.1
COc1ccc(-n2c(-c3ccc(Br)cc3)c[n+]3c2CCc2ccccc2-3)cc1 | -97.8 | 25.1* | 58.5* | -5.2
C=CCn1c(SC(C)C(=O)NCc2ccc3c(c2)OCO3)nnc1C1CCCCC1 (stereo not given) | -9.8 | 20.1* | 27.6* | -14.9
Cn1c(=N)n(CC(O)c2cccc3ccccc23)c2ccccc21 (stereo not given) | -69.5 | 24.4* | 33.8* | -7.0
COc1ccccc1C(=O)Nc1ccc(-c2nnn(CC(=O)NCc3ccco3)n2)cc1 | -8.2 | nt | nt | -6.4
COc1ccc(-c2cc(=Nc3ccc(C)cc3)c3ccccc3o2)cc1 | 20.8 | 7.1 | 10.3 | 14.2
N=c1n(CCN2CCCCC2)c2ccccc2n1CC(O)c1cccc(Br)c1 (stereo not given) | -38.7 | 31.9* | 41.2* | -20.3
Cc1ccnc(NC(=O)COc2ccc3oc4c(c3c2)CCCC4)c1 | -30.6 | 11.2 | 21.1* | -6.7
N#Cc1c(Cl)c(Cl)c2nnc(-c3ccc(Br)cc3)n2c1Cl | -6.0 | 4.2 | -1.4 | -11.5
O=Cc1cc2ccccc2nc1SCc1ccc(Cl)c(Cl)c1 | 2.5 | 0.8 | 6.0 | -0.5
COC(=O)c1sc(NC(=O)c2ccc(Cn3cc(Cl)cn3)o2)c(C#N)c1C | 60.4* | -8.0 | -11.0 | 35.6*
COc1ccc(O[C@H]2C=C[C@@H](c3ccccc3)O[C@@H]2CO/N=C(\C)CCN2CCCCc3nc(C)c(C)cc32)cc1 | -29.6 | 21.4* | 21.8* | -8.5
CC1CCC(C(C)C)C(OCC(O)CN2CCOCC2)C1 (stereo not given) | 73.8* | 4.3 | -6.5 | 76.3*
O=C(c1nn(Cc2ccccc2)c(=O)c2ccccc12)N1CCN(c2ccccn2)CC1 | -34.0 | 20.3* | 46.4* | -8.6
C=CCN=C1NN=C(c2ccc3c(c2)OCCO3)CS1 | -28.5 | nt | 7.2 | -7.8
Cc1ccc(C(=O)NC(=S)Nc2ccc3c(c2)OCCO3)c(C)c1 | -17.2 | 8.2 | 21.7* | -22.8
Cc1ccccc1Nc1c(-c2ccc(N3CCOCC3)cc2)nc2ncccn12 | 56.1* | nt | -4.3 | 42.7*
Cc1noc(C)c1S(=O)(=O)N(CCc1ccccc1)Cc1ccccc1 | -17.4 | 20.2* | 24.3* | -23.0
COc1ccc(-c2csc3nc(C)nc(N4CCC(C)CC4)c23)cc1OC | -28.9 | nt | 20.9* | -18.9
COc1ccc(C(c2nnnn2Cc2ccccc2)N2CCN(C(=O)c3ccco3)CC2)cc1 (stereo not given) | 8.3 | 2.6 | 2.2 | 3.0
CCN(CC)CCC(=O)NC(C)(C)Cc1ccc(O)cc1 | 36.9* | 1.6 | 0.8 | -4.3
COc1ccc2c(c1)CCc1c-2n[nH]c1C(=O)O | 32.2 | -3.0 | -4.7 | 39.8*
N=c1c(-c2nc3ccccc3[nH]2)cc(C(=O)c2cccs2)nn1-c1ccc(Cl)cc1 | 47.7* | 0.0 | -8.8 | 42.8*
Clc1ccc(-c2c[n+](Cc3ccc(Cl)cc3Cl)c3n2CCCCC3)cc1 | -15.9 | nt | nt | -12.1
SMILES | NPY-Y1 PAM-ag | NPY Y2 blocker | NPY-Y1 antag | NPY2 pot ag
O=C(CSc1cccc2cccnc12)N/N=C/c1ccc(O)cc1 | -11.0 | nt | nt | 4.0
CC1(C)CC(NCc2ccc3c(c2)OCO3)CCO1 (stereo not given) | 13.8 | 1.0 | 0.2 | -29.8
CC(C)CCNCC(O)CON=C1c2ccccc2-c2ccccc21 (stereo not given) | 45.0* | nt | 2.0 | 44.5*
O=C(CN1C(=O)NC2(CCCc3ccccc32)C1=O)N1CCN(C(=O)c2ccco2)CC1 (stereo not given) | 8.5 | 0.0 | 3.4 | -16.4
O=C(c1cccs1)N(Cc1ccco1)c1nc(-c2ccc(F)cc2)cs1 | 1.1 | 17.7* | 14.5 | 7.5
O=C(Cn1nc(-c2ccc(N3CCOCC3)c([N+](=O)[O-])c2)c2ccccc2c1=O)N1CCCCC1 | -14.1 | 56.8* | 25.4* | -35.1
O=C(CN1C(=O)C2C3C=CC(C4CC34)C2C1=O)Nc1cnc2ccccc2c1 (stereo not given) | 16.6 | nt | 1.1 | -0.5
CN(Cc1ccccc1)Cc1nc2c(c(=O)n(C)c(=O)n2C)n1CCc1ccccc1 | -36.2 | 23.1* | 22.5* | -7.3
Clc1ccc(-c2cc(COc3ccccc3)on2)cc1 | -33.1 | nt | 10.1 | 2.8
CCn1ccnc1CN1CCc2c([nH]c3ccccc23)C1CC(C)C (stereo not given) | 9.3 | nt | 2.8 | -8.6
CCCCCCCCCCn1c2c(c(=N)c3c1CCC3)CCC2 | -88.0 | 51.2* | 92.4* | -77.2
COCCCNC(NC(=O)c1ccc(Br)cc1)C(Cl)(Cl)Cl (stereo not given) | 59.4* | 1.4 | -9.4 | 65.8*
CCCCOc1ccc(CCC(=O)N/N=C/c2ccco2)cc1 | -0.8 | nt | nt | -9.6
COC(=O)C1=C(C)NC2=C(C(=O)CCC2)C1c1cn(Cc2ccc(Cl)cc2Cl)nc1-c1ccccc1 (stereo not given) | -66.2 | 18.6* | 64.9* | -27.6
S=c1[nH]nc(-c2cccc3ccccc23)n1-c1cccnc1 | 15.4 | nt | nt | 11.1
CCc1nc(SCc2cc(Cl)ccc2OC)n[nH]1 | -12.8 | 0.3 | 0.9 | -7.1
COc1ccccc1N(C(=O)c1snc(C(N)=O)c1N)C(C(=O)NC1CCCC1)c1ccco1 (stereo not given) | -24.0 | 19.6* | 26.7* | -16.3
C=CCc1ccccc1OCC(O)CN(C(C)C)C(C)C (stereo not given) | 102.7* | 5.4 | -18.5 | 96.6*
CN(c1ccc(C(=O)NC2CC2)cc1)S(=O)(=O)c1ccccc1 | -27.8 | 1.0 | -1.4 | 7.2
CCOC(=O)Cn1c(=O)oc2cc(S(=O)(=O)N3CCCc4ccccc43)ccc21 | 31.3 | 0.5 | -12.8 | 26.0
O=C(NC1CCCC1)C(c1cccs1)N(CC1CCCO1)C(=O)Cc1cccs1 (stereo not given) | -14.5 | 18.0* | 26.4* | -14.0
CCOC(=O)c1c(CC(C)C)csc1NC(=O)COC(=O)c1cc(OC)c(OC)cc1[N+](=O)[O-] | -7.0 | 3.8 | 2.7 | 2.5
Cc1ccc(N2C(=O)c3ccccc3C2C(=O)c2ccc(O)cc2O)cc1 (stereo not given) | 15.7 | 0.2 | 1.0 | 7.0
CCCCN(CC(=O)Nc1c(C)cccc1CC)C(=O)SCC | -16.5 | 30.7* | 21.5* | -12.9
COC(=O)c1cc(NS(=O)(=O)c2ccc(N3CCOCC3)c(N)c2)cc(C(=O)OC)c1 | -25.4 | 3.0 | -4.1 | 8.4
O=C(c1ccc(-c2ccc(Cl)cc2Cl)o1)N1CCOCC1 | -0.6 | nt | 1.9 | -1.6
Cc1ccccc1Nc1c(-c2ccncc2)nc2ccc(Cl)cn12 | 54.1* | nt | -6.0 | 44.8*
O=C(COc1cc(Cl)c(Cl)cc1Cl)Nn1cnnc1 | -7.8 | 1.4 | 5.1 | -23.5
O=C(CSc1nnc(-c2ccncc2)n1-c1ccc(F)cc1)NNC(=O)c1cccc(O)c1 | -8.4 | 7.5 | 3.1 | 9.5
